LMPTP block = LMPTP (human) inhibition; P24666; recombinant LMPTP-A, OMFP fluorogenic substrate, fluorescence intensity; inhibition, % at 20 µM; 360,000 compounds, 0.22% hits; AID 651560;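 active = compounds that cut the enzyme signal by at least half of the control window in the single-dose screen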;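 note: plate controls were DMSO wells with enzyme plus substrate for no effect and substrate without enzyme for full effect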
Target sequence (P24666 whole entry, looked up): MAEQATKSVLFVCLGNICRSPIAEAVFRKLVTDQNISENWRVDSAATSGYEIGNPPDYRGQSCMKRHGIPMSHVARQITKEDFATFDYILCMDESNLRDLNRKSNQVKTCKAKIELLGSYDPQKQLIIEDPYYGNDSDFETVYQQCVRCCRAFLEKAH
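Buffer or medium: Bis-Tris pH 6.0, DTT, detergent; Assay system: LMPTP-A enzyme; Quantity: 0.625 nM enzyme; Detection: endpoint fluorescence intensity; Times: 50 min dark incubation at room temperature; Controls: substrate-only low control, DMSO enzyme-plus-substrate high control; Doses: single 20 µM dose; Read-out: percent inhibition versus substrate-only and uninhibited controls; Reagent: 400 µM OMFP.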
SUMO1-SIM PPI = alters human SUMO1 binding to SIM partners. P63165. SUMO1 binding to a labelled peptide, TR-FRET, 1 h. inhibition, % at 20 µM. 360,000 compounds, 0.33% hits. AID 602429; in the data active = inhibition above about 37%
Target sequence (P63165 whole entry, looked up): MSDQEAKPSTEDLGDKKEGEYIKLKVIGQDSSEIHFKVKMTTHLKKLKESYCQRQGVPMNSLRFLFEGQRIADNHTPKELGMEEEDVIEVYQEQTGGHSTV
DNMT1 inh = DNMT1 (human) enzyme inhibition. P26358. 360,000 compounds, 0.83% hits. AID 588458. DNMT1 molecular beacon, Hinp1I cleavage, fluorescence. inhibition (reported as % activation of signal), % at 10 µM; in the data active = inhibition above about 50%
Scp1 inh = Scp-1 (human) phosphatase inhibition | Recombinant Scp1, phosphopeptide, malachite green phosphate absorbance | AID 493091 | inhibition, % at 20 µM | 340,000 compounds, 0.88% hits | Q9GZU7;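 active = inhibition above about 50% at 20 µM, limit read from the data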;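 note: plate controls were DMSO wells with enzyme for no effect and wells lacking enzyme for full effect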
Target sequence (Q9GZU7 76-261 limits assumed): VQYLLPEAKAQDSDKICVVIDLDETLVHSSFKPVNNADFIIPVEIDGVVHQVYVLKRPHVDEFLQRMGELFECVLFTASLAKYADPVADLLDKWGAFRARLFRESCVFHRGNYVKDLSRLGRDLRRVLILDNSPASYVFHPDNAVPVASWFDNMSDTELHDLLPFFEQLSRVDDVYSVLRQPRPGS
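assay system = SCP-1 phosphatase catalytic domain, residues 76-261 | buffer or medium = 50 mM Tris acetate pH 5.5, 0.005% Tween-20, 10 mM MgCl2 | incubation = enzyme reaction 45 min at room temperature, colour 5 min, stabilisation 30 min | signal = Phosphate-binding colour reagent, absorbance read at 630 nm | measure = % inhibition at 20 µM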
GRK2 inh = human GRK2 inhibition via aptamer displacement | P25098 | bead flow cytometry, FAM-aptamer displacement from GRK2 | inhibition of aptamer binding, % at 10 µM | 330,000 compounds, 0.59% hits | AID 488847;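 active = inhibition of aptamer binding above 40%, roughly 3 SD of noise, on plates passing a quality check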;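 note: median bead fluorescence of bound FAM aptamer so fluorescent compounds give negative values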
STEP block = blocks human striatal-enriched tyrosine phosphatase; P54829; AID 588621; recombinant STEP, OMFP fluorogenic substrate, fluorescence; inhibition, % at 20 µM; 360,000 compounds, 0.25% hits;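 active = inhibition at 20 µM, scaled per plate between control wells, above about 37%, limit read from the data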;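 note: 0% = DMSO with enzyme and substrate and 100% = substrate only without enzyme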
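Test system: STEP tyrosine phosphatase / Reagent: OMFP at 25 µM / Doses: 20 µM, 1% DMSO / Read-out: percent inhibition scaled to no-enzyme and uninhibited-enzyme controls, plate-pattern corrected / Detection: FITC-channel fluorescence of OMFP product / Medium: Bis-Tris buffer pH 6.0, 2.5 mM DTT, 0.005% Tween 20 / Schedule: 20 min at room temperature, dark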
* hit, by the source's call; . = no result given. An excerpt weighted towards active compounds, which were near 2.2% of everything screened.

SMILES	LMPTP block	SUMO1-SIM PPI	DNMT1 inh	Scp1 inh	GRK2 inh	STEP block
O=C(COC(=O)c1n[nH]c2ccccc12)NC(=O)NC1CCCCC1	0.7	0.0	-2.3	-6.7	2.0	-2.4
CC(C)(C)N1C(=O)c2ccccc2NC(=O)C1C(=O)NCCc1ccccc1 (stereo unspecified)	-0.7	0.8	.	.	.	.
CN(Cc1cnc2nc(N)nc(N)c2n1)c1ccc(C(=O)NC(CCC(=O)O)C(=O)O)c2ccccc12 (stereo unspecified)	22.2	10.3	5.2	12.1	.	-2.6
COc1cc(/C=C2\SC(=Nc3ccccc3)NC2=O)cc(Cl)c1O	0.3	-43.4	2.7	-10.6	5.0	-0.1
NNc1nc2c(Cl)ccc(Cl)c2s1	85.1*	3.0	2.1	-1.7	1.0	33.0
COc1ccc(NC(=O)c2cc(C3CCCCN3C(=O)c3cccs3)on2)c(C)c1 (stereo unspecified)	-2.6	3.3	-7.5	.	.	-1.6
Cc1ccc(C)n1-c1sccc1C(=O)O	40.3	66.3*	106.8*	79.9*	.	75.0*
CCOC(=O)C1=CCC(c2cc3ccccc3[nH]2)NC1 (stereo unspecified)	0.7	-8.7	.	.	.	.
CC1=NN(c2ccccc2)C(=O)/C1=C/c1cccs1	1.5	-0.1	6.2	-5.3	0.0	-1.6
COc1ccccc1N1CCN(C(=O)C2=CC=CN3CCS(=O)(=O)N=C23)CC1	-0.2	1.7	2.1	1.5	5.0	-2.1
S=C1Cc2ccccc2N1	48.2	76.6*	83.3*	-7.4	.	21.1
COc1ccc(C(C)=O)cc1Cn1c(C)c(C(=O)NC2CC2)sc1=O	0.4	3.2	-2.7	.	.	-0.5
Cn1c(N)c(C(=O)COC(=O)COc2ccc(Br)cc2)c(=O)n(C)c1=O	-0.9	40.3*	1.4	-12.6	3.0	-2.2
COc1ccccc1NC(=O)CCC(=O)OCc1ccc(Br)cc1	1.4	-1.9	-8.6	-4.0	3.0	0.3
Nc1c2ccccc2nc2ccccc12	18.6	-30.6	75.8*	-1.6	3.0	0.3
O=Nc1c2cc(-c3ccccc3)[nH]nc-2c2ccccc12	4.9	13.3	25.7	62.5*	.	7.2
COc1ccc(NC(=O)C2(C)Cc3c(-c4ccc5c(c4)OCO5)ccnc3O2)cn1 (stereo unspecified)	0.8	7.4	-3.1	.	.	5.4
CC1(C(=O)NS(=O)(=O)c2ccc(Cl)s2)CCN1C(=O)C1CCCCC1 (stereo unspecified)	-2.1	5.4	-1.5	.	.	-1.4
CCn1cc(C(=O)O)c(=O)c2cc(F)c(N3CCN(C(=S)Nc4ccc(OC)cc4)CC3)cc21	59.1*	-1.8	6.4	-12.3	0.0	-2.4
CCCn1c(CN2CCCCC2C)nc2c1c(=O)n(C)c(=O)n2C (stereo unspecified)	-0.1	-0.8	-0.3	-11.2	0.0	-3.4
CCc1oc(C(=O)O)cc1COC	-2.1	-0.7	42.5	66.3*	12.0	0.4
C=CCc1cccc2cc(C(=O)NCc3cccnc3)c(=O)oc12	52.5*	-19.1	2.3	-3.8	0.0	1.3
CC(=O)c1c2c3c(cccc3n(C)c1=O)C(=O)c1ccccc1-2	.	.	.	34.2	25.0	.
CCCCN1C(=N)N([C@@H](CCC)CN2CCC[C@H]2CN2C(N)=NC[C@H]2C(C)C)C[C@H]1[C@H](C)CC	0.0	7.1	1.5	4.1	100.0*	-3.5
COc1ccc(Cl)cc1S(=O)(=O)NC(C)c1cnn(-c2ccccn2)c1C (stereo unspecified)	-0.5	3.9	-6.5	.	.	-0.6
OC[C@@H]1CN(Cc2ccco2)C[C@H](n2cnc3c(Nc4ccccc4)ncnc32)O1	-1.7	-0.2	-2.5	.	.	22.9
CCCCSc1nc2c(cc1C#N)CCC2	1.4	-0.6	3.3	-10.7	0.0	-0.8
CCN(CC)S(=O)(=O)c1ccc(Cl)c(NC(=O)COC(=O)/C=C/c2ccc(O)c(OC)c2)c1	1.4	2.3	-18.0	-14.3	100.0*	-2.3
C#CCOCCOCCOCCNc1nc(N2CCN(C(=O)CCCCCCCCCCNC(=O)[C@H](CO)n3cc(CCCSC)nn3)CC2)nc(N2CCN(C(=O)CCCCCCCCCCNC(=O)[C@H](CCCN=C(N)N)n3cc(C[C@@H](C)CC)nn3)CC2)n1	16.8	89.9*	-105.4	62.7*	0.0	18.6
